# Measured values published in ChEMBL document CHEMBL3758104, “Reinvestigating Old Pharmacophores: Are 4-Aminoquinolines and Tetraoxanes Potential Two-Stage Antimalarials?” (J Med Chem, 2016).
# Activity calls are given as the source filed them. The calls are words filed in the database; no cut-off is given here.
# How the values were obtained:
# [1] = system: Plasmodium falciparum; assay: Antimalarial activity against 4th to 5th gametocyte stage of Plasmodium falciparum 3D7elo1-pfs16-CBG99 assessed as inhibition of gametocyte viability by luciferase reporter gene assay; assay type: functional, organism-based
# Outline: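 Stage IV–V gametocytes of luciferase-expressing 3D7elo1-pfs16-CBG99 strain (CBG99 under pfs16 promoter); luciferase activity as viability read-out. Viability = 100×(treated−blank)/(untreated−blank), blank = 100 nM epoxomicin-treated sample. Epoxomicin and dihydroartemisinin as positive controls. IC50 from nonlinear regression of dose–response; mean of three experiments in duplicate.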
# [2] = Intrinsic clearance in mouse hepatocytes assessed per 10^6 cells at 1 uM by LC-MS/MS analysis; assay type: ADME, cell-based, Hepatocyte; details: read-out: CLH
# Outline: (§1)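 Cryopreserved human or mouse hepatocytes equilibrated for 30 min at 37 °C, then given 1 μM final compound in duplicate at 37 °C. Samples quenched at set times in ice-cold methanol with internal standards. Parent depletion by LC-MS/MS (MRM) as % of time zero, fitted to first-order decay. t1/2 = 0.693/k, and CLint derived from it. Verapamil and warfarin served as controls.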
# [3] = system: Plasmodium berghei; assay: Antimalarial activity against Plasmodium berghei ANKA infected in C57Bl6 mouse at 40 mg/kg/day, po on days 3 to 5 by Thompson test; assay type: functional
# [4] = system: Hepatocyte; assay: Half life in human hepatocytes at 1 uM by LC-MS/MS analysis; assay type: ADME, cell-based; outline: as §1
# [5] = Half life in mouse hepatocytes at 1 uM by LC-MS/MS analysis; assay type: ADME, cell-based, Hepatocyte; outline: as §1
# [6] = system: Plasmodium berghei; assay: Antimalarial activity against sporozoite stage of Plasmodium berghei ANKA infected in C57BL/6J mouse assessed as reduction in liver parasite load at 80 mg/kg/, po administered for 3 days measured after 48 hrs by luciferase reporter gene assay relative to control; assay type: functional; parameters: scale not given: the % may be the effect or the level left
# Outline: (§2)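 C57BL/6J mice dosed by oral gavage (DMSO in sunflower oil) on three consecutive days: 24 h before, at, and 24 h after intravenous infection with luciferase-expressing P. berghei sporozoites. Controls got vehicle. Liver parasite load measured by in vivo luminescence 46–48 h after infection, after subcutaneous luciferin, expressed as % of controls. Two independent experiments.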
# [7] = system: Plasmodium berghei; assay: Antimalarial activity against sporozoite stage of Plasmodium berghei infected in human Huh7 cells assessed as remaining parasite infection at 2 uM pre-incubated for 24 hrs followed by parasite infection measured after 48 hrs by bioluminescence assay; details: Huh-7
# [8] = system: Hepatocyte; assay: Drug metabolism in mouse hepatocytes assessed as monohydroxylated metabolite formation at 1 uM after 60 mins by LC-MS/MS analysis; assay type: ADME, cell-based; details: 1 h
# Outline: (§3)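 Hepatocyte incubation of 1 μM compound at 37 °C, in duplicate. Supernatants analysed by LC-MS/MS, with SRM monitoring of phase I and II metabolites (oxidation, demethylation, dehydrogenation, glucuronidation, oxidation + glucuronidation).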
# [9] = system: Plasmodium falciparum; assay: Antimalarial activity against chloroquine-susceptible Plasmodium falciparum D6 after 48 hrs by [3H]hypoxanthine incorporation assay; assay type: functional, organism-based
# Outline: (§4)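 P. falciparum D6 (Sierra I/UNC clone), W2 (Indochina I clone), TM91C235 (South-East Asian clone) cultured with compound; growth inhibition by [3H]hypoxanthine incorporation (modified Desjardins/Milhous method). Chloroquine, mefloquine, artemisinin as positive controls. IC50 in nM; technical triplicates, curve fits R2 0.96–1.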
# [10] = Half life in human liver microsomes at 1 uM by LC-MS/MS analysis; assay type: ADME
# [11] = Inhibition of beta hematin formation measured as hemin equivalent after 18 hrs; assay type: physicochemical
# Outline: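 Hemin (16 mM in DMSO) mixed with compound at 0.125–5 mol equiv to hemin, plus water and 8 M acetate buffer pH 5.2, 25% DMSO final. Incubated 18 h at 37 °C. Pellet washed with DMSO, dissolved in 0.1 M NaOH, absorbance read at 405 nm (corrected at 670 nm) against a hemin calibration.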
# [12] = system: Hepatocyte; assay: Drug metabolism in human hepatocytes assessed as monohydroxylated metabolite formation at 1 uM after 60 mins by LC-MS/MS analysis; assay type: ADME, cell-based; details: 1 h; outline: as §3
# [13] = system: Hepatocyte; assay: Metabolic stability in human hepatocytes assessed as compound remaining at 1 uM after 60 mins by LC-MS/MS analysis; assay type: ADME, cell-based; details: 2 h, in the assay text read “120 mins” for “60 mins”; outline: as §1
# [14] = system: Plasmodium berghei; assay: Antimalarial activity against Plasmodium berghei ANKA infected in C57Bl6 mouse at 160 mg/kg/day, po measured on day 3 to 5 by Thompson test; assay type: functional
# [15] = system: HepG2; assay: Cytotoxicity against human HepG2 cells after 48 hrs by MTT assay; assay type: cell-based; details: HepG2, 48 h
# [16] = system: Mus musculus; assay: Toxicity in Plasmodium berghei ANKA infected C57Bl6 mouse at 160 mg/kg/day, po administered for 3 days measured 2 times a day for 31 days; assay type: organism-based; details: in vivo, 744 h
# [17] = system: Plasmodium berghei; assay: Antimalarial activity against Plasmodium berghei ANKA infected in C57Bl6 mouse at 80 mg/kg/day, po measured on day 3 to 5 by Thompson test; assay type: functional
# [18] = system: Plasmodium berghei; assay: Antimalarial activity against Plasmodium berghei ANKA infected in po dosed C57Bl6 mouse administered on day 3 to 5 by Thompson test; assay type: functional
# Outline: (§5)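 Modified Thompson test: C57Bl6 female mice inoculated intraperitoneally on day 0 with 1×10^6 P. berghei ANKA-infected erythrocytes; compound suspended in 0.5% hydroxyethylcellulose–0.1% Tween 80, given orally once daily on days 3, 4 and 5 post infection. Parasitemia by Giemsa-stained thin tail-blood smears on days 0, 3, 6, 10, 13, 17, 20, 24, 27, 31. Cure = survival without parasitemia to day 31.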
# [19] = Half life in mouse liver microsomes at 1 uM by LC-MS/MS analysis; assay type: ADME
# [20] = system: Plasmodium berghei; assay: Antimalarial activity against sporozoite stage of Plasmodium berghei infected in human Huh7 cells assessed as inhibition of parasite infection pre-incubated for 24 hrs followed by parasite infection measured after 48 hrs by bioluminescence assay; assay type: functional, organism-based; details: Huh-7
# [21] = system: Plasmodium berghei; assay: Antimalarial activity against sporozoite stage of Plasmodium berghei infected in human Huh7 cells assessed as inhibition of parasite infection at 0.125 uM pre-incubated for 24 hrs followed by parasite infection measured after 48 hrs by bioluminescence assay; assay type: functional; details: Huh-7
# [22] = system: Hepatocyte; assay: Drug metabolism in mouse hepatocytes assessed as dihydroxylated metabolite formation at 1 uM after 60 mins by LC-MS/MS analysis; assay type: ADME, cell-based; details: 1 h; outline: as §3
# [23] = system: Plasmodium berghei; assay: Antimalarial activity against sporozoite stage of Plasmodium berghei ANKA infected in C57Bl/6J mouse assessed as reduction in liver parasite load at 50 mg/kg/, po administered for 3 days measured after 48 hrs by luciferase reporter gene assay relative to control; assay type: functional; parameters: scale not given: the % may be the effect or the level left; outline: as §2
# [24] = system: Plasmodium berghei; assay: Antimalarial activity against Plasmodium berghei ANKA infected in C57Bl6 mouse assessed as reduction of parasitemia at 10 to 20 mg/kg/day, po administered for day 3 to 5 by Thompson test; assay type: functional, organism-based; outline: as §5
# [25] = system: Hepatocyte; assay: Drug metabolism in human hepatocytes assessed as dihydroxylated metabolite formation at 1 uM after 60 mins by LC-MS/MS analysis; assay type: ADME, cell-based; details: 1 h; outline: as §3
# [26] = system: Plasmodium falciparum; assay: Antimalarial activity against chloroquine-resistant Plasmodium falciparum W2 after 48 hrs by [3H]hypoxanthine incorporation assay; assay type: functional, organism-based; outline: as §4
# [27] = system: Plasmodium falciparum; assay: Antimalarial activity against mutidrug resistant Plasmodium falciparum TM91C235 after 48 hrs by [3H]hypoxanthine incorporation assay; assay type: functional, organism-based; outline: as §4
# [28] = Intrinsic clearance in human hepatocytes assessed per 10^6 cells at 1 uM by LC-MS/MS analysis; assay type: ADME, cell-based, Hepatocyte; details: read-out: CLH; outline: as §1
# [29] = Octanol-water partition coefficient, logP of the compound; assay type: physicochemical
smiles,measurement,setting,value
C[C@H]1[C@@H](O)O[C@@H]2O[C@@]3(C)CC[C@H]4[C@H](C)CC[C@@H]1[C@@]24OO3 [ARTENIMOL],IC50,[1],440 nM
CC(CCNCC12CC3CC(CC(C3)C1)C2)Nc1c(F)cnc2cc(Cl)ccc12 (stereo not given),hepatocyte CLint at 1 µM,[2],8.7 µL/min/1e6 cells
same,MST,[3],18.4 days
same,t1/2,[4],78 min
same,half-life at 1 µM,[5],79 min
same,Activity,[6],92%
same,% infection at 2 µM,[7],13%
same,Drug metabolism,[8],metabolite_detected
same,IC50,[9],135 nM
same,half-life at 1 µM,[10],13 min
same,IC50,[11],0.61 equiv
same,Drug metabolism,[12],metabolite_detected
same,Stability,[13],32%
same,MST,[14],26.2 days
same,IC50,[15],3.97 µM
same,Activity,[16],Non-toxic
same,MST,[17],>31 days
same,Activity,[18],Dose dependent effect
same,MCD,[18],80 mg/kg/day
same,half-life at 1 µM,[19],21 min
same,IC50,[20],310 nM
same,inhibition at 0.125 µM,[21],38%
same,Drug metabolism,[22],metabolite_detected
same,Activity,[23],84%
same,Activity,[24],inactive
same,Drug metabolism,[25],metabolite_detected
same,IC50,[26],238 nM
same,IC50,[27],197 nM
same,hepatocyte CLint at 1 µM,[28],8.9 µL/min/1e6 cells
same,logP,[29],3.25
